Results taken from ChEMBL document CHEMBL4732106, “Paracetamol analogues conjugated by FAAH induce TRPV1-mediated antinociception without causing acute liver toxicity” (Eur J Med Chem, 2021).
The source made the active and inactive calls. The rule behind the calls is not given here.

Assays:
[1] = test system: Mus musculus; assay: Antipyretic activity against LPS-induced C57BL/6 mouse model of hyperthermia assessed as PGF2alpha level in diencephalon at 25 mg/kg, ip measured after 40 mins by LC-MS/MS analysis relative to control; assay type: functional
Outline: (§1)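 Male C57BL/6 mice got LPS (E. coli O111:B4, 100 μg kg⁻¹ i.p.) or saline, then 3 h later the drug i.p. in Ringer's acetate vehicle. Diencephalon was taken 40 min later and homogenized in Tris/EDTA/ascorbate with 10 μM MAFP and 100 μM ibuprofen. Prostanoids were quantified by negative-ion LC-MS/MS and expressed as % of LPS + vehicle. n = 6.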

[2] = test system: Mus musculus; assay: Antinociceptive activity in C57BL/6 mouse assessed as reduction in licking time during second phase at 25 mg/kg, ip treated for 10 mins and measured for 15 to 40 mins in presence of FAAH inhibitor URB937 by formalin test; assay type: functional, organism-based; settings: time 50.0 min
Outline: (§2)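 Male C57BL/6 mice, 8 weeks old. URB937 (5 μg in 5 μl) or capsazepine (10 μg in 5 μl) was given i.c.v. under brief isoflurane, 2 mm deep, 5 min before the i.p. test amine. Formalin 2.5% (25 μl) was injected intraplantar 10 min after dosing. Paw biting/licking time was scored in phase I (0–5 min) and phase II (15–40 min) by a blinded observer. Mean ± SEM, n = 8–14.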

[3] = test system: Mus musculus; assay: Antinociceptive activity in C57BL/6 mouse assessed as reduction in licking time during second phase at 25 mg/kg, ip treated for 10 mins and measured for 15 to 40 mins in presence of TRPV1 antagonist capsazepine by formalin test; assay type: functional, organism-based; settings: time 50.0 min; outline: as §2
[4] = Prodrug conversion in FAAH-/- mouse brain assessed as N-arachidonoyl conjugate level per g protein at 100 mg/kg, ip measured after 20 mins by LC-MS/MS analysis; assay type: ADME, organism-based; design: unit: pmol/g protein; settings: in vivo
Outline: (§3)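 FAAH+/+ and FAAH-/- mice (both sexes) received the primary amine i.p. in saline (sometimes with 5% DMSO). Brains were collected 20 min later, frozen, and homogenized in Tris/EDTA/ascorbate with 10 μM MAFP. N-arachidonoyl conjugates were quantified by positive-ion LC-MS/MS and normalized to protein.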

[5] = test system: Mus musculus; assay: Antipyretic activity against LPS-induced C57BL/6 mouse model of hyperthermia assessed as reduction in body temperature at 25 mg/kg, ip measured after 48 mins; assay type: functional, organism-based
Outline: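 Male C57BL/6 mice carried telemetry and recovered ≥1 week before use, housed at 29 °C ambient (near-thermoneutral). LPS 100 μg kg⁻¹ i.p. or saline was given, then drug or Ringer's acetate vehicle i.p. 3 h later. Core temperature was recorded continuously and analysed at the nadir time point. n = 4–9 per group.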

[6] = test system: Mus musculus; assay: Antinociceptive activity in C57BL/6 mouse assessed as reduction in licking time during first phase at 25 mg/kg, ip treated for 10 mins and measured for 5 mins in presence of FAAH inhibitor URB937 by formalin test; assay type: functional, organism-based; settings: time 15.0 min; outline: as §2
[7] = test system: Mus musculus; assay: Antipyretic activity against LPS-induced C57BL/6 mouse model of hyperthermia assessed as TXB2 level in diencephalon at 25 mg/kg, ip measured after 40 mins by LC-MS/MS analysis relative to control; assay type: functional; outline: as §1
[8] = test system: Mus musculus; assay: Antipyretic activity against LPS-induced C57BL/6 mouse model of hyperthermia assessed as PGE2 level in diencephalon at 25 mg/kg, ip measured after 40 mins by LC-MS/MS analysis relative to control; assay type: functional; outline: as §1
[9] = test system: Mus musculus; assay: Antinociceptive activity in C57BL/6 mouse assessed as reduction in licking time during first phase at 25 mg/kg, ip treated for 10 mins and measured for 5 mins in presence of TRPV1 antagonist capsazepine by formalin test; assay type: functional, organism-based; settings: time 15.0 min; outline: as §2
[10] = Effect on locomotor activity in C57BL/6 mouse assessed as change in latency to fall at 25 mg/kg, ip treated for 10 mins measured up to 60 mins by rotarod test; assay type: ADME, organism-based; settings: in vivo, 1 h
Outline: (§4)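 Male C57BL/6 mice were first trained on a rotarod at a constant 4 rpm in 1-min sessions. At various times after i.p. dosing, the drum was accelerated from 4 to 40 rpm over 5 min and the latency to fall was recorded.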

[11] = test system: Mus musculus; assay: Antinociceptive activity in ip dosed C57BL/6 mouse assessed as reduction in licking time during second phase treated for 10 mins and measured for 15 to 40 mins by formalin test; assay type: functional, organism-based; settings: dose 25-100 mg/kg, time 50.0 min
Outline: (§5)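 Male C57BL/6 mice, 8 weeks old, randomized in equal blocks (5–10 per group), observer blinded. The test amine or vehicle was given i.p. 10 min before intraplantar 2.5% formalin (25 μl/mouse). Time spent biting/licking the injected paw was recorded in phase I (0–5 min) and phase II (15–40 min). Mean ± SEM, n = 5–6.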

[12] = Hepatotoxicity in C57BL/6 mouse assessed as change in ALT level at 300 mg/kg, ip measured after 12 hrs; assay type: toxicity, organism-based; settings: in vivo
Outline: (§6)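 Male C57BL/6 mice (8 weeks) were fasted 12–16 h, then given 300 mg kg⁻¹ i.p. in saline. At 12 h, blood was taken for serum ALT/AST (automated analyser). The left medial liver lobe was fixed in 4% formaldehyde, cryosectioned at 10 μm and stained with H&E. The ALT/AST ratio was tested against 1. Mean ± SEM, n = 6–7.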

[13] = test system: Mus musculus; assay: Antinociceptive activity in ip dosed C57BL/6 mouse assessed as reduction in licking time during first phase treated for 10 mins and measured for 5 mins by formalin test; assay type: functional, organism-based; settings: dose 25-100 mg/kg, time 15.0 min; outline: as §5
[14] = Prodrug conversion in FAAH+/+ mouse brain assessed as N-arachidonoyl conjugate level per g protein at 100 mg/kg, ip measured after 20 mins by LC-MS/MS analysis; assay type: ADME, organism-based; design: unit: pmol/g protein; settings: in vivo; outline: as §3
[15] = target: T1, Fatty-acid amide hydrolase 1 (Mus musculus, UniProt O08914); assay: Substrate activity at FAAH in FAAH+/+ mouse brain assessed as N-arachidonoyl conjugate level per g protein at 0.1 mM measured after 20 mins by LC-MS/MS analysis; assay type: ADME, tissue-based; settings: 100 µM
T1 sequence (O08914 whole entry): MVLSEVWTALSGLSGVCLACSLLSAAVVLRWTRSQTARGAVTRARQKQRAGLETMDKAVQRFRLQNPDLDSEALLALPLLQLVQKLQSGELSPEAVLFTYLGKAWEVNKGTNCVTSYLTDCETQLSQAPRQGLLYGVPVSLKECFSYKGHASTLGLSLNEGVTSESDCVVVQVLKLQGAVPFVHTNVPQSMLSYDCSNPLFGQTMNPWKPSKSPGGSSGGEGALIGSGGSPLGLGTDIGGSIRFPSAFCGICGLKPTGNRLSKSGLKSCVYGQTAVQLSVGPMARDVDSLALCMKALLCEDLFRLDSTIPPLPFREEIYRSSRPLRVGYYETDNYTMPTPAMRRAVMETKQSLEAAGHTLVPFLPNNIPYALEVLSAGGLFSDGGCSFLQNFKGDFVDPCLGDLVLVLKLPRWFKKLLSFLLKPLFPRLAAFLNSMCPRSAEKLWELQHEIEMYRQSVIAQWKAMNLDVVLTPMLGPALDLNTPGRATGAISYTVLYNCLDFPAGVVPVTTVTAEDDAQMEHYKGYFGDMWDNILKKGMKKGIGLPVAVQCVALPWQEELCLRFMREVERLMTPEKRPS
Outline: (§7)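 Brains from FAAH+/+ or FAAH-/- mice were homogenized in ice-cold 10 mM Tris with 1 mM EDTA and 0.3 mM ascorbic acid. Aliquots were incubated with 0.1 mM primary amine for 20 min at 37 °C with stirring. Reactions were stopped with cold acetone containing AM404-d4 internal standard, and conjugates were measured by LC-MS/MS. n = 5–7.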

[16] = Prodrug conversion in FAAH-/- mouse brain assessed as N-arachidonoyl conjugate level per g protein at 0.1 mM measured after 20 mins by LC-MS/MS analysis; assay type: ADME, tissue-based; settings: in vitro, 100 µM; outline: as §7
[17] = test system: Mus musculus; assay: Antipyretic activity against LPS-induced C57BL/6 mouse model of hyperthermia assessed as 6-keto-PGF1alpha level in diencephalon at 25 mg/kg, ip measured after 40 mins by LC-MS/MS analysis relative to control; assay type: functional; outline: as §1
[18] = Hepatotoxicity in C57BL/6 mouse assessed as centrilobular necrosis at 300 mg/kg, ip measured after 12 hrs by H and E staining based microscopic analysis; assay type: toxicity, organism-based; settings: in vivo; outline: as §6
[19] = target: T2, Transient receptor potential cation channel subfamily V member 1 (Rattus norvegicus, UniProt O35433); assay: Agonist activity at TRPV1 in rat isolated mesenteric arteries assessed as vasorelaxation of phenylephrine-induced contraction in presence of TRPV1 antagonist capsazepine; assay type: tissue-based, Artery
T2 sequence (O35433 whole entry): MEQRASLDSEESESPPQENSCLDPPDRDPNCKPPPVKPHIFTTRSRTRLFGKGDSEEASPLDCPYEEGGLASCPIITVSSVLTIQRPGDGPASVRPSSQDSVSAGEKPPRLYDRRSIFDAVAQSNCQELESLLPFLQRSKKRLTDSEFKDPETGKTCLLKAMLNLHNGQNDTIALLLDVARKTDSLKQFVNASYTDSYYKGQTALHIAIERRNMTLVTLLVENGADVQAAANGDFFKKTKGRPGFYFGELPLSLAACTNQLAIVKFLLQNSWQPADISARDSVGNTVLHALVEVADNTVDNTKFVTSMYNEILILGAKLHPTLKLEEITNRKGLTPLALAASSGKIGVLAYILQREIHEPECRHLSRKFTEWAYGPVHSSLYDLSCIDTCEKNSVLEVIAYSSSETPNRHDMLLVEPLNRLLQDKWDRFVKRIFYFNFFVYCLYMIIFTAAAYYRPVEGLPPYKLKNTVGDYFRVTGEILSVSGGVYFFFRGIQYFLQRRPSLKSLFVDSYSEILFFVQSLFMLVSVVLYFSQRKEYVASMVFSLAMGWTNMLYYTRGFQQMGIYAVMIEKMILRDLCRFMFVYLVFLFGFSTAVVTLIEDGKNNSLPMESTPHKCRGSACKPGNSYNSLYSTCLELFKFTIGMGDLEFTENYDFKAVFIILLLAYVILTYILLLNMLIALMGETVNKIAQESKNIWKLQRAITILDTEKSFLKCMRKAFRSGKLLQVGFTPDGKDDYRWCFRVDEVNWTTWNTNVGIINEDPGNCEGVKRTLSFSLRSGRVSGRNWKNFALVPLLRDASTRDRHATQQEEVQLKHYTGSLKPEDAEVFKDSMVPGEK
Outline: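 Segments from male Wistar rats (200–250 g) were bathed in pH 7.4 physiological salt solution at 37 °C, gassed 95% O₂/5% CO₂, with indomethacin 10 μM and Nω-nitro-L-arginine 100 μM present. After phenylephrine precontraction, conjugate concentration–relaxation curves were run in the presence of capsazepine 3 μM. pEC₅₀ is the negative log molar concentration giving half-maximal relaxation; mean ± SEM, n = animals.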

[20] = target: T2, Transient receptor potential cation channel subfamily V member 1; assay: Agonist activity at TRPV1 in rat isolated mesenteric arteries assessed as vasorelaxation of phenylephrine-induced contraction; assay type: tissue-based, Artery
Outline: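 Indomethacin 10 μM and Nω-nitro-L-arginine 100 μM were present throughout. Segments were precontracted with phenylephrine and exposed to conjugate concentrations. pEC₅₀ taken at half-maximal relaxation; mean ± SEM, n = animals.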

[21] = test system: Mus musculus; assay: Antinociceptive activity in C57BL/6 mouse assessed as reduction in licking time during second phase at 50 mg/kg, ip treated for 10 mins and measured for 15 to 40 mins in presence of FAAH inhibitor URB937 by formalin test; assay type: functional, organism-based; settings: time 50.0 min; outline: as §2
[22] = Effect on locomotor activity in C57BL/6 mouse assessed as change in latency to fall at 50 to 75 mg/kg, ip treated for 10 mins measured up to 60 mins by rotarod test; assay type: ADME, organism-based; settings: in vivo, 1 h, dose 50-75 mg/kg; outline: as §4
[23] = test system: Mus musculus; assay: Antinociceptive activity in C57BL/6 mouse assessed as reduction in licking time during second phase at 50 mg/kg, ip treated for 10 mins and measured for 15 to 40 mins in presence of TRPV1 antagonist capsazepine by formalin test; assay type: functional, organism-based; settings: time 50.0 min; outline: as §2
[24] = test system: Mus musculus; assay: Antinociceptive activity in C57BL/6 mouse assessed as reduction in licking time during first phase at 50 mg/kg, ip treated for 10 mins and measured for 5 mins in presence of FAAH inhibitor URB937 by formalin test; assay type: functional, organism-based; settings: time 15.0 min; outline: as §2
[25] = test system: Mus musculus; assay: Antinociceptive activity in C57BL/6 mouse assessed as reduction in licking time during first phase at 50 mg/kg, ip treated for 10 mins and measured for 5 mins in presence of TRPV1 antagonist capsazepine by formalin test; assay type: functional, organism-based; settings: time 15.0 min; outline: as §2
[26] = Prodrug conversion in FAAH+/+ mouse brain assessed as N-arachidonoyl conjugate level per g protein at 300 mg/kg, ip measured after 20 mins by LC-MS/MS analysis; assay type: ADME, organism-based; settings: in vivo; outline: as §3
[27] = Prodrug conversion in FAAH-/- mouse brain assessed as N-arachidonoyl conjugate level per g protein at 300 mg/kg, ip measured after 20 mins by LC-MS/MS analysis; assay type: ADME, organism-based; settings: in vivo; outline: as §3

| Compound | Drug metabolism [4] [pmol] | Drug metabolism [14] [pmol] | Drug metabolism [15] [nmol/g] | Drug metabolism [16] [nmol/g] | Activity [11] | Activity [12] | Activity [13] | Activity [18] | EC50 [19] [nM] | EC50 [20] [nM] | further results |
| --- | --- | --- | --- | --- | --- | --- | --- | --- | --- | --- | --- |
| CCCCC/C=C\C/C=C\C/C=C\C/C=C\CCCC(=O)NCc1ccc2[nH]ncc2c1 | – | – | – | – | – | – | – | – | 158 | 3.98 | – |
| CCCCC/C=C\C/C=C\C/C=C\C/C=C\CCCC(=O)Nc1ccc(O)c(OC)c1 | – | – | – | – | – | – | – | – | 15.8 | 1.26 | – |

Further lines, with some results ahead:

| Drug metabolism [4] [pmol] | Drug metabolism [14] [pmol] | Drug metabolism [15] [nmol/g] | Drug metabolism [16] [nmol/g] | Compound | Activity [11] | Activity [12] | Activity [13] | Activity [18] | EC50 [19] [nM] | EC50 [20] [nM] | further results |
| --- | --- | --- | --- | --- | --- | --- | --- | --- | --- | --- | --- |
| 161 | 1731 | 12 | 0.09 | Nc1ccc2[nH]ncc2c1 | Dose-dependent effect | Non-Toxic | Dose-dependent effect | Non-Toxic | – | – | Activity [1]: 100%; Activity [2]: inactive; Activity [3]: inactive; Activity [5]: Active; Activity [6]: Active; Activity [7]: 91%; Activity [8]: 96%; Activity [9]: Active; Activity [10]: Non-Toxic; Activity [17]: 99% |
| 42 | 283 | 3 | 0.06 | COc1ccc(N)cc1O | Dose-dependent effect | Non-Toxic | Dose-dependent effect | Non-Toxic | – | – | Activity [21]: inactive; Activity [22]: Non-Toxic; Activity [23]: inactive; Activity [24]: Active; Activity [25]: Active |
| – | – | 2.5 | 0.01 | COc1cc(CN)ccc1O | – | Non-Toxic | – | Non-Toxic | – | – | Drug metabolism [26]: 40 pmol; Drug metabolism [27]: Metabolite_Notdetected |
